Rows were chosen to be rich in hits. Some 27% of all compounds tested hit in one or more screens of this group.
CYP2C9 activ = activators of human CYP2C9. P11712. AID 1024. 96,000 compounds, 1.4% hits. recombinant CYP2C9, luciferin-H conversion, luminescence; active compounds read high; factor 1 = untreated enzyme, 0 = blocked. activation factor at 5 µM;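 active = activation factor of 2 or more for CYP2C9 at a 5 µM dose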;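 also: 0 = sulfaphenazole-blocked wells and 1 = vehicle-only wells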
Target sequence (P11712 whole entry, looked up): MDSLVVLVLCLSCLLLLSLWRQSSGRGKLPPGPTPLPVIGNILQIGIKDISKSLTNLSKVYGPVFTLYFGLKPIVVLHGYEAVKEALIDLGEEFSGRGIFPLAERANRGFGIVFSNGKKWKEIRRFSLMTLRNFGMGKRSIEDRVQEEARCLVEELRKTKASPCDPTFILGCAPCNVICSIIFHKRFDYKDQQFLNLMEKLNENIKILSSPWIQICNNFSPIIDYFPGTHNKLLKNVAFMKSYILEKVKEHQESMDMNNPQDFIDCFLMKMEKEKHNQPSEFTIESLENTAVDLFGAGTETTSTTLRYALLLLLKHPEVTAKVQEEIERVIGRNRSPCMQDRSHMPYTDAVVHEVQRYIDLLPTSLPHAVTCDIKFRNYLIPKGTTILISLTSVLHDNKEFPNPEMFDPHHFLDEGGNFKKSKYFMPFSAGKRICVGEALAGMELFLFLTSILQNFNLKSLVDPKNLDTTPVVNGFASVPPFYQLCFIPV
Rev-RRE block = inhibitors of HIV-1 Rev-RRE RNA interaction; inhibition, % at 8 µM; P05866; Rev peptide-RRE RNA binding, FRET; 97,000 compounds, 0.79% hits;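 active = inhibition above the screen-wide mean plus 3 SD, cut at about 35% in these data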;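 also: 0% = median DMSO wells and 100% = median Neomycin B control wells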
Target sequence (P05866 whole entry, looked up): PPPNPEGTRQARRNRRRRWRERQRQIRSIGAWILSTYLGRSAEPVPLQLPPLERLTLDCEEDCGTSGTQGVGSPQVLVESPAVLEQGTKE
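Test system: Cy5-tagged RRE RNA duplex with fluorescein-tagged Rev peptide | Read-out: % inhibition of FRET ratio versus controls | Probe or stimulus: Labelled Rev peptide | Incubation: 5 min RNA-compound premix plus 15 min binding step, 25 °C | Technique: FRET fluorescence readout | Benchmarks: DMSO low control, neomycin B high control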
Cav32 inh = inhibitors of human Cav3.2 T-type calcium channel; O95180; Cav3.2-expressing cells, Fluo-4 calcium fluorescence FDSS; active compounds read low; B-score at 10 µM; 100,000 compounds, 4% hits;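 active = single-dose well whose peak fluorescence ratio is a statistical outlier from its plate by either plate-standardised score or position-corrected B-score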
CYP2C19 inhib = blocks human cytochrome P450 2C19; CYP2C19 Supersomes, luciferin-H EGE luminescence, 30 min; inhibition, % at 5 µM; 96,000 compounds, 21% hits; P33261;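 active = CYP2C19 inhibition above a set limit at 5 µM in the primary screen, cut at about 50% in these data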;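 also: plate controls were negative control wells for no effect and 2.5 mM tranylcypromine positive control for full effect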
CYP2C19 activ = increases human CYP2C19 enzyme activity; P33261; recombinant CYP2C19, luciferin-H EGE luminescence; active compounds read high; 0 = fully inhibited enzyme, 1 = untreated enzyme; activation factor at 5 µM; 96,000 tested, under 10 active; AID 1025;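 active = activation factor of at least 2 at 5 µM in the primary screen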;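 also: 0 = wells with 2.5 mM tranylcypromine and 1 = vehicle-only wells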
CYP2C9 inhib = inhibitors of human CYP2C9; CYP2C9 Supersomes, luciferin-H conversion, luminescence; 96,000 compounds, 20% hits; inhibition, % at 5 µM; P11712;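 active = blocking of liver enzyme CYP2C9 beyond about 50% at 5 µM, limit read from the data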
* marks the source's active call; other numbers are inactive results; . = no result shown.

SMILES	CYP2C9 activ	Rev-RRE block	Cav32 inh	CYP2C19 inhib	CYP2C19 activ	CYP2C9 inhib
O=C(CN1C(=O)CCS(=O)(=O)c2ccccc21)Nc1ccc2c(c1)OCCO2	.	1.3	-0.033	.	.	.
CCOC(=O)N1CCOCCOCCN(C(=O)OCC)CCOCC1	0.9	2.1	-0.881	13.3	0.9	12.7
CCNC(=S)NNC(=O)c1ccc(OC(F)F)cc1	0.9	3.7	0.173	26.6	0.7	8.1
COc1ccc(C2C(C(N)=O)=C(C)Nc3ncnn32)cc1 (configuration not stated)	1.1	10.7	-0.115	-10.9	1.1	-14.6
O=S(=O)(Nc1cccnc1)c1ccc(Cl)cc1	0.2	2.1	0.207	85.0*	0.2	84.7*
C(=N\n1cnnc1)/c1ccc(OCc2cccc3ccccc23)cc1	0.2	7.8	-0.729	37.5	0.6	80.8*
CC1(C)Cc2noc(N)c2C(C)(C)N1OC(=O)c1ccccc1	0.4	4.8	-1.28	100.3*	0	56.9*
O=C(NCc1cccc(C(F)(F)F)c1)C1CC(c2c(Cl)cccc2Cl)=NO1 (configuration not stated)	0.6	9.4	-2.19	78.3*	0.2	43.1
COc1ccc(CCNc2ccc(C(CC(N)=O)NC(=O)Cc3ccc(Br)cc3)cc2[N+](=O)[O-])cc1 (configuration not stated)	.	.	-0.161	.	.	.
CCSc1nc2ccccc2[nH]1	1.3	5.9	0.544	-5.6	1.1	-27.2
COc1ccc(C(=O)c2ccc(Cl)cc2Cl)cc1	1.1	16.6	0.54	-4.8	1	-7.0
CSc1nnc(Cn2c(=O)sc3ccccc32)n1-c1ccccc1C	.	.	1.38	.	.	.
Cc1ccc(CC(=O)N2CCN(c3ccccn3)CC2)cc1	0.1	3.1	0.512	98.5*	0	86.7*
C(=C\c1nc2ccccc2[nH]1)/c1ccccc1	0.4	4.4	-1.45	72.0*	0.3	60.5*
C1=C(c2ccccc2)Nc2ncnn2C1c1ccccc1 (configuration not stated)	.	.	-1.08	.	.	.
CC(=O)Nc1nonc1-c1nc2ccccc2n1Cc1nnc(C)o1	1	14.7	-0.00122	-5.3	1.1	-0.2
CCc1ccc(NC(=O)CC2C(=O)N(c3cccc(C)c3)C(=O)N2C2CC2)cc1 (configuration not stated)	.	.	-0.205	.	.	.
CCC1CCc2c(sc(NC(=O)c3ccoc3C)c2C(N)=O)C1 (configuration not stated)	0.6	11.7	0.804	9.3	0.9	42.2
Cc1ccc2c(c1)N(C(C)C(=O)NCCc1ccccc1)C(=O)CO2 (configuration not stated)	0.7	-2.6	-0.00451	97.2*	0	33.5
O=S(=O)(N1CCCCC1)n1nnc2ccccc21	1.2	1.9	-0.0424	82.1*	0.2	-16.0
COc1ccc(C2N(c3ccc(Cl)cc3)C(=O)C3CCCN32)cc1 (configuration not stated)	0.6	9.9	-1.04	52.5*	0.5	44.9
O=C(NCc1ccccc1)C(=O)NCC1OCCN1S(=O)(=O)c1cccs1 (configuration not stated)	.	.	0.61	.	.	.
Cc1nn(C)c(C)c1S(=O)(=O)N(CC(=O)N1CCc2ccccc21)c1ccc(C(C)C)cc1	0.3	0.3	0.417	58.6*	0.4	74.4*
O=C(Nc1ccc(-n2nncc2-c2ccco2)cc1)c1cccc(F)c1	0.3	7.2	.	96.1*	0	72.0*
CC1(C)CC(=O)N(CC(=O)NCc2ccc(F)cc2)c2ccccc2S1(=O)=O	0.9	3.0	1.26	61.9*	0.4	8.3
SMILES	CYP2C9 activ	Rev-RRE block	Cav32 inh	CYP2C19 inhib	CYP2C19 activ	CYP2C9 inhib
CCCC(C)C(=O)N(Cc1ccccc1)c1ccccn1 (configuration not stated)	0.5	1.6	0.563	66.7*	0.3	50.8*
Cc1ccc(NC2=NC(c3ccco3)n3c(nc(C)cc3=O)N2)c(C)c1 (configuration not stated)	0.7	.	.	22.4	0.8	33.4
Oc1c(C(c2ccccc2)N2CCCCC2)sc2ncnn12 (configuration not stated)	.	.	0.56	.	.	.
CCN(CC)CCN=C1CCCc2ccccc2N1	0.9	-0.6	0.522	4.7	1	9.0
CN1C=CC2=C(C#N)C(N)C(C#N)(C#N)[C@H](c3ccccc3)[C@H]2C1 (some centres not stated)	.	59.6*	-0.00231	.	.	.
CCCCN(C(=O)Nc1ccc(OCC)cc1)C1CCN(C(C)=O)CC1	0.9	4.4	-0.104	16.4	0.8	10.7
O=C(C1COc2ccccc2O1)N1CCOCC1 (configuration not stated)	0.9	8.3	-0.165	8.0	0.9	6.0
Cn1c(NCc2ccccc2)nc2c1c(=O)n(Cc1ccc(Br)cc1)c(=O)n2C	0	-0.8	-0.00753	88.8*	0.1	97.1*
CC(C)NC(=O)c1onc(CSc2cccc(F)c2)c1C(=O)O	0.7	5.5	0.887	-1.1	1	34.8
O=C1CC(c2ccc3c(c2)OCO3)c2cc3c(cc2N1)OCCO3 (configuration not stated)	0.1	1.9	-1.28	78.1*	0.2	91.4*
Cc1cc(C)nc(SCC(=O)Nc2ccc(S(=O)(=O)N3CCCCC3)cc2)n1	0.2	5.7	.	48.8	0.5	75.3*
COc1ccc2sc(NC(=O)CC(C)C)nc2c1	0.3	0.9	-1.33	57.7*	0.4	65.9*
Cc1ccc(-n2nc3c(c2NC(=O)c2ccc(S(=O)(=O)N4CCOCC4)cc2)CSC3)c(C)c1	0.3	3.8	-3.5	13.2	0.9	67.3*
Cc1ccc(C(=O)NCCCN2CCOCC2)o1	.	4.1	0.689	.	.	.
Cc1ccc2c(c1)N(C(=O)NC1CCCCC1)C(C)(C)CC2C (configuration not stated)	0.7	1.5	-2.16	71.6*	0.3	33.3
O=C(Nc1nccs1)c1ccc(COc2ccccc2Br)o1	0.1	4.8	-1.19	88.1*	0.1	90.6*
CCNc1nc(NCC)nc(Nn2cnnc2)n1	1.1	1.7	0.0633	2.1	1	-12.1
CCC(=O)c1cn(CC(=O)NCc2ccco2)c2ccccc12	1	-3.1	-0.498	20.6	0.8	-3.5
COc1ccc(C(=O)CSc2nnc(-c3cccnc3)n2Cc2ccco2)cc1	0.4	6.6	0.0346	53.3*	0.5	57.3*
Cc1ccc(-c2cc(-c3ccccc3)c(C#N)c(N)n2)o1	0.9	24.8	-0.106	32.6	0.7	7.3
Cc1cc(C(=O)NC(C)C)on1	1	2.0	-0.3	0.5	1	2.1
CO/N=C/NC(=O)NOCc1ccc(Cl)cc1Cl	0.9	4.5	-0.0808	51.9*	0.5	13.7
CCC(=O)N1c2ccccc2-c2nnc(SC)nc2OC1c1ccc(N(C)C)cc1 (configuration not stated)	.	.	0.0422	.	.	.
O=S(=O)(c1ccc(Br)s1)N1CCN(Cc2ccc3c(c2)OCO3)CC1	0	6.0	-1.47	89.2*	0.1	96.6*
COC(=O)C1=C(C)Nc2nnnn2C1c1cc(OC)ccc1OC (configuration not stated)	0.4	6.7	1.81	29.9	0.7	60.8*
CCOC(=O)C1=C(C)OC(N)=C(C#N)C1c1c(C)nn(-c2ccc(C)cc2)c1Cl (configuration not stated)	0	16.7	.	99.9*	0	97.3*
COC(=O)C(NC(C)=O)(Nc1ccc(Br)cn1)C(F)(F)F (configuration not stated)	0.7	.	-0.589	82.3*	0.2	29.4

Bioassay records from PubChem BioAssay.
